Results as given in ChEMBL document CHEMBL3351508, “Second-generation antibacterial benzimidazole ureas: discovery of a preclinical candidate with reduced metabolic liability” (J Med Chem, 2014).
pKi: −log10 of the molar value. Converted amounts (≈) assume the structure as drawn.

Assays:
Streptococcus pneumoniae = test: Antibacterial activity against Streptococcus pneumoniae ATCC 10015 by CLSI method; assay type: functional
In short: (§1)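 Broth microdilution MIC in liquid medium following CLSI methods, with ATCC strains. Each run was accepted only if comparator antibiotics fell within their recommended quality-control ranges for the appropriate ATCC strain.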

Enterococcus faecalis = test: Antibacterial activity against Enterococcus faecalis ATCC 29212 by CLSI method; assay type: functional; in short: as §1
DNA gyrase = DNA gyrase (Escherichia coli, UniProt P0AES4+P0AES6); test: Inhibition of […] Escherichia coli DNA gyrase A2B2 using pBR322 plasmid DNA as substrate by coupled enzyme reaction assay; assay type: protein-complex assay
Haemophilus influenzae = test: Antibacterial activity against Haemophilus influenzae ATCC 49247 by CLSI method; assay type: functional; in short: as §1
Staphylococcus aureus [1] = test: Antibacterial activity against Staphylococcus aureus ATCC 29213 by CLSI method; assay type: functional; in short: as §1
Staphylococcus aureus [2] = test: Antibacterial activity against Staphylococcus aureus ATCC 29213 by CLSI method in presence of human 50% serum; assay type: functional; in short: as §1
[3] = Inhibition of Staphylococcus aureus DNA topoisomerase-4 C2E2 using pBR322 plasmid DNA as substrate by coupled enzyme reaction assay
[4] = Drug metabolism in human liver S9 fractions assessed as compound formation treated with 30 uM 1-Ethyl-3-(5-(5-fluoropyridin-3-yl)-7-(pyrimidin-2-yl)-1H-benzo-[d]imidazol-2-yl)urea for 1 hr; assay type: ADME, subcellular, Liver S9 fraction; conditions: s9, 1 h
Liver microsome [5] = test: Drug metabolism in rat liver microsomes assessed as compound formation treated with 30 uM 1-Ethyl-3-(5-(5-fluoropyridin-3-yl)-7-(pyrimidin-2-yl)-1H-benzo-[d]imidazol-2-yl)urea for 1 hr; assay type: ADME
Liver microsome [6] = test: Drug metabolism in human liver microsomes assessed as compound formation treated with 30 uM 1-Ethyl-3-(5-(5-fluoropyridin-3-yl)-7-(pyrimidin-2-yl)-1H-benzo-[d]imidazol-2-yl)urea for 1 hr; assay type: ADME
[7] = Drug metabolism in monkey liver microsomes assessed as compound formation treated with 30 uM 1-Ethyl-3-(5-(5-fluoropyridin-3-yl)-7-(pyrimidin-2-yl)-1H-benzo-[d]imidazol-2-yl)urea for 1 hr; assay type: ADME, Macaca mulatta; conditions: rhesus monkey
Cytochrome P450 3A4 = Cytochrome P450 3A4 (Homo sapiens, UniProt P08684); test: Drug metabolism in recombinant CYP3A4 (unknown origin) assessed as compound formation treated with 1 uM 1-Ethyl-3-(5-(5-fluoropyridin-3-yl)-7-(pyrimidin-2-yl)-1H-benzo-[d]imidazol-2-yl)urea for 30 mins; assay type: ADME; conditions: recombinant enzyme, 0.5 h, in the assay text read “10 uM” for “1 uM”
In short: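 Parent at 1 and 10 μM was incubated with individual recombinant CYP supersomes, with and without NADPH, for 0, 15 and 30 min. Formation of the imine metabolite was quantified by LC-MS/MS.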

Cytochrome P450 1A2 = biological target: T1, Cytochrome P450 1A2 (Homo sapiens, UniProt P05177); test: Drug metabolism in recombinant CYP1A2 (unknown origin) assessed as compound formation treated with 10 uM 1-Ethyl-3-(5-(5-fluoropyridin-3-yl)-7-(pyrimidin-2-yl)-1H-benzo-[d]imidazol-2-yl)urea for 30 mins; conditions: recombinant enzyme, 0.5 h
T1 sequence (P05177 whole entry): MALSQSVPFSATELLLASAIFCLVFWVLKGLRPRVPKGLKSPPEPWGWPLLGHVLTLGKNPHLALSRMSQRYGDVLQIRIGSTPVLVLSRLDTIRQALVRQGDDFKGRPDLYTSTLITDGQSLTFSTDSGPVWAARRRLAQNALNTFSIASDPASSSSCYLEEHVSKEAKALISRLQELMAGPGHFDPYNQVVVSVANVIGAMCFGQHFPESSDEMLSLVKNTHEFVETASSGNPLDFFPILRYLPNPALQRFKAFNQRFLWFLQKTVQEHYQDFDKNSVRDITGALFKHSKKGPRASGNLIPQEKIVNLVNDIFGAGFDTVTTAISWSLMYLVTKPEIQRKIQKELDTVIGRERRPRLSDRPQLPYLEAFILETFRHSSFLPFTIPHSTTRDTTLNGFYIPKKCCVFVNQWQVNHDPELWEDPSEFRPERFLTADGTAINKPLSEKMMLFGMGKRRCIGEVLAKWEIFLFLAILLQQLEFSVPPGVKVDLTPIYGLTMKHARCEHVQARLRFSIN

Cytochrome P450 2D6 = Cytochrome P450 2D6 (Homo sapiens, UniProt P10635); test: Drug metabolism in recombinant CYP2D6 (unknown origin) assessed as compound formation treated with 10 uM 1-Ethyl-3-(5-(5-fluoropyridin-3-yl)-7-(pyrimidin-2-yl)-1H-benzo-[d]imidazol-2-yl)urea for 30 mins; conditions: recombinant enzyme, 0.5 h
Enterococcus faecium = test: Antibacterial activity against Enterococcus faecium ATCC 49624 by CLSI method; assay type: functional; in short: as §1
Rattus norvegicus = test: Dose normalized AUC in rat at 30 mg/kg, po; assay type: ADME, organism-based; design: dose 30 mg/kg, route oral; conditions: in vivo

Sequence of Cytochrome P450 2D6 (P10635 whole entry): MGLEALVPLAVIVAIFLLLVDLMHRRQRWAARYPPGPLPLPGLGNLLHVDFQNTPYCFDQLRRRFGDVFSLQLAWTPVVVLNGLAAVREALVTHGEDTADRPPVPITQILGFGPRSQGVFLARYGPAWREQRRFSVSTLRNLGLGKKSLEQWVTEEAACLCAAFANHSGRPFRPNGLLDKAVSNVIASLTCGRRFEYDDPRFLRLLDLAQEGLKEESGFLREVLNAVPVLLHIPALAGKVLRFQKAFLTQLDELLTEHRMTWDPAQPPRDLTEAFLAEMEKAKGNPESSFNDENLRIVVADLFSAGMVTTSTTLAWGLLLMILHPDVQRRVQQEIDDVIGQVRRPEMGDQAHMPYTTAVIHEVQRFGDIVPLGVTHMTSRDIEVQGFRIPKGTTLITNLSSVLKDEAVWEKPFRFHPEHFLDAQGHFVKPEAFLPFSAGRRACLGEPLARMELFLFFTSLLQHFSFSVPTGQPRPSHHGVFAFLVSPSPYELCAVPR
Sequence of Cytochrome P450 3A4 (P08684 whole entry): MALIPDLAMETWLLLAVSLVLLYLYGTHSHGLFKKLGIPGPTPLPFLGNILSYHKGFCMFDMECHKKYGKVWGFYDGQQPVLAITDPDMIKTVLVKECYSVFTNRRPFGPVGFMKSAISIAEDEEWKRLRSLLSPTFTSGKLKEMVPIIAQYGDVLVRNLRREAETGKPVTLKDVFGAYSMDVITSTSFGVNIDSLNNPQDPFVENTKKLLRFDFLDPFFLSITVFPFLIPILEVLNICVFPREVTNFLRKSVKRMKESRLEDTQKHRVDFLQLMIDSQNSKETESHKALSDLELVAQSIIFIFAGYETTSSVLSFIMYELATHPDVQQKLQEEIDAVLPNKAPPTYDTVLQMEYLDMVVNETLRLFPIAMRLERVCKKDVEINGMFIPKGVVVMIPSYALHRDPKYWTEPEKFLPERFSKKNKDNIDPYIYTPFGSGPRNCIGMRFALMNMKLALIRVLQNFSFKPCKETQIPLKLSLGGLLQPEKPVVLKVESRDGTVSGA

Row | MIC (Streptococcus pneumoniae) [µg/mL] | MIC (Enterococcus faecalis) [µg/mL] | MIC (Staphylococcus aureus [1]) [µg/mL] | MIC (Staphylococcus aureus [2]) [µg/mL] | MIC (Enterococcus faecium) [µg/mL] | AUC/dose (Rattus norvegicus) [microg.hr/mL per mg/kg] | Compound | further results
1 | ≤ 0.008 | 0.032 (≈ 0.0735 µM) | 0.031 (≈ 0.0712 µM) | 0.25 | – | – | CCNC(=O)Nc1nc2cc(-c3cnc(C(C)(C)O)nc3)cc(-c3ncccc3F)c2[nH]1 | pKi (DNA gyrase): > 8.40; MIC (Haemophilus influenzae): 1 µg/mL (≈ 2.3 µM); pKi [3]: > 8.22
2 | – | – | > 8 | > 8 | – | – | NC(=O)Nc1nc2cc(-c3cncc(F)c3)cc(-c3ncccn3)c2[nH]1 | –
3 | – | – | > 8 | > 8 | – | – | CCCC(=O)Nc1nc2cc(-c3cncc(F)c3)cc(-c3ncccn3)c2[nH]1 | –
4 | 0.032 (≈ 0.0846 µM) | 0.032 (≈ 0.0846 µM) | 0.064 (≈ 0.169 µM) | 8 | 0.032 (≈ 0.0846 µM) | – | COCC(=O)Nc1nc2cc(-c3cncc(F)c3)cc(-c3ncccn3)c2[nH]1 | –
5 | 0.016 (≈ 0.0334 µM) | 0.063 (≈ 0.132 µM) | 0.063 (≈ 0.132 µM) | 0.5 | 0.25 (≈ 0.522 µM) | 1.9 | CCNC(=O)Nc1nc2cc(-c3ccc(CN4CCOCC4)nc3)c(F)c(-n3cc(C)cn3)c2[nH]1 | –
6 | 0.032 (≈ 0.0756 µM) | 0.125 (≈ 0.295 µM) | 0.063 (≈ 0.149 µM) | 2 | 0.25 (≈ 0.59 µM) | 7.2 | CCNC(=O)Nc1nc2cc(-c3ccc(C(O)CC)nc3)c(F)c(-n3cccn3)c2[nH]1 (stereo not given) | –
7 | 0.032 (≈ 0.078 µM) | 0.063 (≈ 0.153 µM) | 0.125 (≈ 0.305 µM) | 0.25 | 0.5 (≈ 1.22 µM) | 4.3 | CCNC(=O)Nc1nc2cc(-c3cnc(C(C)(C)O)nc3)cc([C@H]3CCCO3)c2[nH]1 | –
8 | 0.25 (≈ 0.583 µM) | 0.5 (≈ 1.17 µM) | 0.5 (≈ 1.17 µM) | 4 | 2 (≈ 4.67 µM) | – | CCNC(=O)Nc1nc2cc(-c3cnc(C(C)(C)O)nc3)c(F)c([C@@H]3CCCO3)c2[nH]1 | –
9 | 0.032 (≈ 0.0747 µM) | 0.125 (≈ 0.292 µM) | 0.063 (≈ 0.147 µM) | 0.5 | 0.5 (≈ 1.17 µM) | – | CCNC(=O)Nc1nc2cc(-c3cnc(C(C)(C)O)nc3)c(F)c(C3CCCO3)c2[nH]1 (racemic) | –

The remaining lines, values behind:

Row | Compound | MIC (Streptococcus pneumoniae) [µg/mL] | MIC (Enterococcus faecalis) [µg/mL] | MIC (Staphylococcus aureus [1]) [µg/mL] | MIC (Staphylococcus aureus [2]) [µg/mL] | MIC (Enterococcus faecium) [µg/mL] | AUC/dose (Rattus norvegicus) [microg.hr/mL per mg/kg] | further results
10 | CCNC(=O)Nc1nc2cc(-c3cccnc3)cc(-c3ncccc3F)c2[nH]1 | ≤ 0.008 | 0.016 (≈ 0.0425 µM) | 0.031 (≈ 0.0824 µM) | 1 | – | – | pKi (DNA gyrase): 8.22; MIC (Haemophilus influenzae): 1 µg/mL (≈ 2.66 µM)
11 | C=CNC(=O)Nc1nc2cc(-c3cncc(F)c3)cc(-c3ncccn3)c2[nH]1 | – | – | – | – | – | – | Drug metabolism [4]: metabolite_detected; Drug metabolism (Liver microsome [5]): metabolite_detected; Drug metabolism (Liver microsome [6]): metabolite_detected; Drug metabolism [7]: metabolite_detected
12 | O=C(Nc1nc2cc(-c3cncc(F)c3)cc(-c3ncccn3)c2[nH]1)NC1CO1 (stereo not given) | – | – | – | – | – | – | Drug metabolism [4]: metabolite_detected; Drug metabolism (Liver microsome [5]): metabolite_detected; Drug metabolism (Liver microsome [6]): metabolite_detected; Drug metabolism [7]: metabolite_detected
13 | CC1NC(=O)Nc2nc3c(-c4ncccn4)cc(-c4cncc(F)c4)cc3n21 (stereo not given) | – | – | – | – | – | – | Drug metabolism [4]: metabolite_detected; Drug metabolism (Cytochrome P450 3A4): metabolite_detected; Drug metabolism (Liver microsome [5]): metabolite_detected; Drug metabolism (Liver microsome [6]): metabolite_detected; Drug metabolism (Cytochrome P450 1A2): metabolite_detected; Drug metabolism (Cytochrome P450 2D6): metabolite_detected; Drug metabolism [7]: metabolite_detected
14 | CNCC(=O)Nc1nc2cc(-c3cncc(F)c3)cc(-c3ncccn3)c2[nH]1 | > 8 | > 8 | > 8 | > 8 | > 8 | – | –
15 | CCOC(=O)Nc1nc2cc(-c3cncc(F)c3)cc(-c3ncccn3)c2[nH]1 | 0.008 (≈ 0.0211 µM) | 0.016 (≈ 0.0423 µM) | 0.016 (≈ 0.0423 µM) | > 8 | 0.016 (≈ 0.0423 µM) | – | –
16 | CCNC(=O)Nc1nc2cc(-c3cccnc3)c(F)c(-n3cccn3)c2[nH]1 | 0.032 (≈ 0.0876 µM) | 0.063 (≈ 0.172 µM) | 0.25 (≈ 0.684 µM) | 2 | – | 10.8 | –
17 | CCNC(=O)Nc1nc2cc(-c3ccc(CN4CCOCC4)nc3)c(F)c(-n3cccn3)c2[nH]1 | 0.016 (≈ 0.0344 µM) | 0.125 (≈ 0.269 µM) | 0.25 (≈ 0.538 µM) | 1 | 0.5 (≈ 1.08 µM) | 13.8 | –
18 | CCNC(=O)Nc1nc2cc(-c3cc(C)n(Cc4ccccn4)c(=O)c3)c(F)c(-n3cc(C)cn3)c2[nH]1 | 0.008 (≈ 0.016 µM) | 0.016 (≈ 0.032 µM) | 0.016 (≈ 0.032 µM) | 0.125 | 0.032 (≈ 0.0639 µM) | 0.2 | –
19 | CCNC(=O)Nc1nc2cc(-c3ccc(C(C)O)nc3)c(F)c(-n3cccn3)c2[nH]1 (stereo not given) | 0.032 (≈ 0.0782 µM) | 0.125 (≈ 0.305 µM) | 0.125 (≈ 0.305 µM) | 3 | 0.5 (≈ 1.22 µM) | – | –
20 | CCNC(=O)Nc1nc2cc(-c3ccc([C@@H](O)CC)nc3)c(F)c(-n3cccn3)c2[nH]1 | 0.016 (≈ 0.0378 µM) | 0.063 (≈ 0.149 µM) | 0.063 (≈ 0.149 µM) | 1 | 0.5 (≈ 1.18 µM) | 8.4 | –
21 | CCNC(=O)Nc1nc2cc(-c3ccc([C@H](O)CC)nc3)c(F)c(-n3cccn3)c2[nH]1 | 0.063 (≈ 0.149 µM) | 0.063 (≈ 0.149 µM) | 0.25 (≈ 0.59 µM) | 4 | 0.25 (≈ 0.59 µM) | – | –
22 | CCNC(=O)Nc1nc2cc(-c3cnc(C(C)(C)O)nc3)cc([C@@H]3CCCO3)c2[nH]1 | 0.5 (≈ 1.22 µM) | 1 (≈ 2.44 µM) | 1 (≈ 2.44 µM) | 2 | 2 (≈ 4.87 µM) | – | –
23 | CCNC(=O)Nc1nc2c(-n3cccn3)cc(-c3cccnc3)cc2[nH]1 | 0.016 (≈ 0.0461 µM) | 0.063 (≈ 0.181 µM) | 0.25 (≈ 0.72 µM) | 4 | – | 5.7 | –
24 | CCNC(=O)Nc1nc2cc(-c3cccnc3)cc(C3CCCO3)c2[nH]1 (racemic) | 0.125 (≈ 0.356 µM) | 0.25 (≈ 0.711 µM) | 1 (≈ 2.85 µM) | 4 | – | – | –
25 | CCNC(=O)Nc1nc2cc(-c3cncnc3)cc(C3CCCO3)c2[nH]1 (racemic) | 0.125 (≈ 0.355 µM) | 0.5 (≈ 1.42 µM) | 1 (≈ 2.84 µM) | 2 | 1 (≈ 2.84 µM) | 10.5 | –
26 | CCNC(=O)Nc1nc2cc(-c3ccn(C)c(=O)c3)cc(C3CCCO3)c2[nH]1 (racemic) | 0.016 (≈ 0.0419 µM) | 0.25 (≈ 0.655 µM) | 0.75 (≈ 1.97 µM) | 0.75 | 0.25 (≈ 0.655 µM) | – | –
27 | CCNC(=O)Nc1nc2cc(-c3cc(C)n(Cc4ccccn4)c(=O)c3)cc(C3CCCO3)c2[nH]1 (racemic) | 0.008 (≈ 0.0169 µM) | 0.125 (≈ 0.265 µM) | 0.125 (≈ 0.265 µM) | 0.25 | 0.25 (≈ 0.529 µM) | – | –
28 | CCNC(=O)Nc1nc2cc(-c3ccc(C(C)(C)O)nc3)cc(C3CCCO3)c2[nH]1 (racemic) | 0.063 (≈ 0.154 µM) | 0.25 (≈ 0.611 µM) | 0.5 (≈ 1.22 µM) | 2 | 1 (≈ 2.44 µM) | 2.6 | –
29 | CCNC(=O)Nc1nc2cc(-c3cnc(C(C)(C)O)nc3)cc(C3CCCO3)c2[nH]1 (racemic) | 0.032 (≈ 0.078 µM) | 0.25 (≈ 0.609 µM) | 0.25 (≈ 0.609 µM) | 0.5 | 0.5 (≈ 1.22 µM) | 5.5 | –
